ChEMBL document CHEMBL1649165, “Activity profile in vitro of micafungin against Spanish clinical isolates of common and emerging species of yeasts and molds” (2009)
*1 amine or outer side, *2 acyl side, *3 side chain or, on linkers, in order; H or OH if unused. Where a SMILES comes first, the peptide text is derived from it. Bridges are numbered along the chain shown (N, C = ends). [ ]: non-standard residue; d: D form. The star is where a group is joined. hTyr(3S-OH,4S-OH,3'-OSO3H) = N[C@H](C(=O)O)[C@H](O)[C@@H](O)c1ccc(O)c(OS(=O)(=O)O)c1; Orn(4R-OH,5R-OH) = O=C([C@H](C[C@@H](O)[C@@H](O)N[*:3])N[*:1])[*:2]; Pro(3S-OH,4S-Me) = C[C@H]1CN[C@H](C(=O)O)[C@H]1O; X1 = CCCCCOc1ccc(-c2cc(-c3ccc(C(=O)*)cc3)no2)cc1; Gln(3R-OH) = NC(=O)C[C@@H](O)[C@H](N)C(=O)O; Hyp = O=C(O)[C@@H]1C[C@@H](O)CN1

Assays:
Type in all cases: functional
Lewia infectoria = assay: Antimicrobial activity against Alternaria infectoria by broth microdilution method
In short: (§1)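 Clinical mould isolates, tested by broth microdilution using the AFST-EUCAST reference method for filamentous fungi. For echinocandins, the endpoint was the minimum effective concentration: the lowest drug concentration giving aberrant hyphal growth, read with an inverted microscope.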

Fusarium oxysporum = assay: Antimicrobial activity against Fusarium oxysporum by broth microdilution method; in short: as §1
Fusarium reticulatum = assay: Antimicrobial activity against Fusarium reticulatum by broth microdilution method
In short: (§2)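 Filamentous fungus clinical isolates tested by the AFST-EUCAST reference broth microdilution method for moulds. For echinocandins, the endpoint was the minimum effective concentration: the lowest drug concentration giving aberrant hyphal growth, read with an inverted microscope.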

Diutina rugosa = assay: Antimicrobial activity against Candida rugosa by broth microdilution method
In short: (§3)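 Clinical isolates from human patients, tested by broth microdilution using the AFST-EUCAST reference procedure for fermentative yeasts. The MIC was read per that reference method.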

Aspergillus sydowii = assay: Antimicrobial activity against Aspergillus sydowii by broth microdilution method; in short: as §1
[1] = Antimicrobial activity against Rhizopus microsporus by broth microdilution method; in short: as §2
Rhizomucor = assay: Antimicrobial activity against Rhizomucor spp.by broth microdilution method; in short: as §2
Aspergillus nidulans = assay: Antimicrobial activity against Aspergillus nidulans by broth microdilution method; in short: as §1
Aspergillus ustus = assay: Antimicrobial activity against Aspergillus ustus by broth microdilution method; in short: as §1
Trichosporon dermatis = assay: Antimicrobial activity against Trichosporon dermatis by broth microdilution method; details: Cutaneotrichosporon dermatis
In short: (§4)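 Nonfermentative yeast clinical isolates (Rhodotorula, Trichosporon) tested by broth microdilution. The EUCAST yeast recommendations were followed strictly, with one minor modification to improve growth. MIC was read as the endpoint.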

[2] = system: Meyerozyma guilliermondii; assay: Antimicrobial activity against Candida guilliermondii by broth microdilution method; in short: as §3
Geotrichum candidum = assay: Antimicrobial activity against Galactomyces geotrichum by broth microdilution method
Aspergillus glaucus = assay: Antimicrobial activity against Aspergillus glaucus by broth microdilution method; in short: as §1
Aspergillus niger = assay: Antimicrobial activity against Aspergillus niger by broth microdilution method; in short: as §1
Paecilomyces lilacinus = assay: Antimicrobial activity against Paecilomyces lilacinus by broth microdilution method; details: Purpureocillium lilacinum; in short: as §2
Trichoderma = assay: Antimicrobial activity against Trichoderma spp. by broth microdilution method; in short: as §2
[3] = system: Cryptococcus deneoformans; assay: Antimicrobial activity against Cryptococcus neoformans var. neoformans by broth microdilution method
In short: (§5)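 Clinical isolates of nonfermentative yeasts, tested by broth microdilution following EUCAST recommendations. The only change from that method was a minor modification to improve growth.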

Aspergillus fumigatus = assay: Antimicrobial activity against Aspergillus fumigatus by broth microdilution method; in short: as §1
Pichia norvegensis = assay: Antimicrobial activity against Candida norvegensis by broth microdilution method; in short: as §3
Papiliotrema laurentii = assay: Antimicrobial activity against Cryptococcus laurentii by broth microdilution method; in short: as §5
Saccharomyces cerevisiae = assay: Antimicrobial activity against Saccharomyces cerevisiae by broth microdilution method
Torulaspora delbrueckii = assay: Antimicrobial activity against Candida coliculosa by broth microdilution method; in short: as §3
Aspergillus versicolor = assay: Antimicrobial activity against Aspergillus versicolor by broth microdilution method; in short: as §1
Aspergillus ochraceus = assay: Antimicrobial activity against Aspergillus ochraceus by broth microdilution method; in short: as §1
Trichosporon inkin = assay: Antimicrobial activity against Trichosporon inkin by broth microdilution method; in short: as §4
Trichosporon = assay: Antimicrobial activity against Trichosporon spp. by broth microdilution method; in short: as §4
Fusarium verticillioides = assay: Antimicrobial activity against Fusarium verticillioides by broth microdilution method; in short: as §2
Acremonium sp. = assay: Antimicrobial activity against Acremonium sp.by broth microdilution method; in short: as §1
[Candida] zeylanoides = Antimicrobial activity against Candida zeylanoides by broth microdilution method; details: Dujonia zeylanoides; in short: as §3
Saksenaea vasiformis = assay: Antimicrobial activity against Saksenaea vasiformis by broth microdilution method; in short: as §2
Aspergillus sclerotiorum = assay: Antimicrobial activity against Aspergillus sclerotiorum by broth microdilution method; in short: as §1
Penicillium = assay: Antimicrobial activity against Penicillium spp. by broth microdilution method; in short: as §2
Ustilago = assay: Antimicrobial activity against Ustilago spp by broth microdilution method
Rhodotorula mucilaginosa = assay: Antimicrobial activity against Rhodotorula mucilaginosa by broth microdilution method; in short: as §4
Scytalidium hyalinum = assay: Antimicrobial activity against Scytalidium hyalinum by broth microdilution method; details: Neoscytalidium hyalinum; in short: as §2
Trichosporon domesticum = assay: Antimicrobial activity against Trichosporon mycotoxinivorans by broth microdilution method; details: Apiotrichum domesticum
In short: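 Spanish human clinical isolates were tested as nonfermentative yeasts by broth microdilution. The method strictly followed the EUCAST recommendations, with a minor modification to improve growth, and the read-out was the MIC.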

Phialemonium curvatum = assay: Antimicrobial activity against Phialemonium curvatum by broth microdilution method; details: Thyridium curvatum; in short: as §2
Exophiala dermatitidis = assay: Antimicrobial activity against Exophiala dermatitidis by broth microdilution method
Alternaria alternata = assay: Antimicrobial activity against Alternaria alternata by broth microdilution method; in short: as §1
Candida metapsilosis = assay: Antimicrobial activity against Candida metapsilosis by broth microdilution method; details: Lodderomyces metapsilosis; in short: as §3
Trichosporon ovoides = assay: Antimicrobial activity against Trichosporon ovoides by broth microdilution method; in short: as §4
[4] = system: Scopulariopsis brevicaulis; assay: Antimicrobial activity against Scopulariopsis brevicaulis by broth microdilution method; in short: as §2
Trichosporon jirovecii = assay: Antimicrobial activity against Trichosporon jirovecii by broth microdilution method; details: Cutaneotrichosporon jirovecii; in short: as §4
Exophiala jeanselmei = assay: Antimicrobial activity against Exophiala jeanselmei by broth microdilution method

CCCCCOc1ccc(-c2cc(-c3ccc(C(=O)N[C@H]4C[C@@H](O)[C@@H](O)NC(=O)[C@@H]5[C@@H](O)[C@@H](C)CN5C(=O)[C@H]([C@H](O)CC(N)=O)NC(=O)[C@H]([C@H](O)[C@@H](O)c5ccc(O)c(OS(=O)(=O)O)c5)NC(=O)[C@@H]5C[C@@H](O)CN5C(=O)[C@H]([C@@H](C)O)NC4=O)cc3)no2)cc1 [MICAFUNGIN] (X1-[Orn(4R-OH,5R-OH)]T[Hyp][hTyr(3S-OH,4S-OH,3'-OSO3H)][Gln(3R-OH)][Pro(3S-OH,4S-Me)]; lactam 1-C)
0.06 µg/mL: MIC50 (Aspergillus ustus) | MIC50 (Aspergillus glaucus) | MIC90 (Aspergillus niger) | MIC90 (Saccharomyces cerevisiae) | MIC90 (Aspergillus versicolor) | MIC50 (Aspergillus ochraceus) | MIC50 (Aspergillus sclerotiorum) | MIC90 (Penicillium) | MIC90 (Scytalidium hyalinum) | MIC90 (Exophiala dermatitidis) | MIC90 (Exophiala jeanselmei)
> 16 µg/mL: MIC50 (Lewia infectoria) | MIC90 (Lewia infectoria) | MIC50 (Fusarium oxysporum) | MIC90 (Fusarium oxysporum) | MIC50 (Fusarium reticulatum) | MIC90 (Fusarium reticulatum) | MIC50 [1] | MIC90 [1] | MIC50 (Rhizomucor) | MIC90 (Rhizomucor) | MIC90 (Aspergillus nidulans) | MIC50 (Trichosporon dermatis) | MIC90 (Trichosporon dermatis) | MIC50 (Geotrichum candidum) | MIC90 (Geotrichum candidum) | MIC50 (Paecilomyces lilacinus) | MIC90 (Paecilomyces lilacinus) | MIC50 (Trichoderma) | MIC90 (Trichoderma) | MIC50 [3] | MIC90 [3] | MIC50 (Papiliotrema laurentii) | MIC90 (Papiliotrema laurentii) | MIC50 (Trichosporon inkin) | MIC90 (Trichosporon inkin) | MIC50 (Trichosporon) | MIC90 (Trichosporon) | MIC50 (Fusarium verticillioides) | MIC90 (Fusarium verticillioides) | MIC50 (Saksenaea vasiformis) | MIC90 (Saksenaea vasiformis) | MIC50 (Ustilago) | MIC90 (Ustilago) | MIC50 (Rhodotorula mucilaginosa) | MIC90 (Rhodotorula mucilaginosa) | MIC50 (Trichosporon domesticum) | MIC90 (Trichosporon domesticum) | MIC50 (Phialemonium curvatum) | MIC90 (Phialemonium curvatum) | MIC90 (Alternaria alternata) | MIC50 (Trichosporon ovoides) | MIC90 (Trichosporon ovoides) | MIC50 [4] | MIC90 [4] | MIC50 (Trichosporon jirovecii) | MIC90 (Trichosporon jirovecii)
0.25 µg/mL: MIC90 (Aspergillus ustus) | MIC90 (Aspergillus glaucus) | MIC90 (Aspergillus ochraceus) | MIC90 (Acremonium sp.) | MIC90 (Aspergillus sclerotiorum) | MIC50 (Alternaria alternata)
0.12 µg/mL: MIC90 (Diutina rugosa) | MIC50 [2] | MIC90 (Pichia norvegensis) | MIC90 (Torulaspora delbrueckii) | MIC50 (Acremonium sp.) | MIC90 ([Candida] zeylanoides) | MIC90 (Candida metapsilosis)
1 µg/mL: MIC90 [2]
0.03 µg/mL: MIC50 (Diutina rugosa) | MIC50 (Aspergillus sydowii) | MIC90 (Aspergillus sydowii) | MIC50 (Aspergillus nidulans) | MIC50 (Aspergillus niger) | MIC50 (Aspergillus fumigatus) | MIC90 (Aspergillus fumigatus) | MIC50 (Pichia norvegensis) | MIC50 (Saccharomyces cerevisiae) | MIC50 (Torulaspora delbrueckii) | MIC50 (Aspergillus versicolor) | MIC50 ([Candida] zeylanoides) | MIC50 (Penicillium) | MIC50 (Scytalidium hyalinum) | MIC50 (Exophiala dermatitidis) | MIC50 (Candida metapsilosis) | MIC50 (Exophiala jeanselmei)
